What was measured:
[1] = target: Ornithine decarboxylase (Mus musculus) (UniProt P00860); assay: Compound was evaluated for the ability to inhibit the phorbol ester induced increase of mouse epidermal ornithine decarboxylase (ODC) activity by 50% when administered topically using ODC assay.
[2] = target: T1, Ornithine decarboxylase (Mus musculus) (UniProt P00860); assay: Compound was evaluated for the ability to inhibit the phorbol ester induced increase of mouse epidermal ornithine decarboxylase (ODC) activity by 50% when administered topically using ODC assay.; format: functional
T1 sequence (whole entry): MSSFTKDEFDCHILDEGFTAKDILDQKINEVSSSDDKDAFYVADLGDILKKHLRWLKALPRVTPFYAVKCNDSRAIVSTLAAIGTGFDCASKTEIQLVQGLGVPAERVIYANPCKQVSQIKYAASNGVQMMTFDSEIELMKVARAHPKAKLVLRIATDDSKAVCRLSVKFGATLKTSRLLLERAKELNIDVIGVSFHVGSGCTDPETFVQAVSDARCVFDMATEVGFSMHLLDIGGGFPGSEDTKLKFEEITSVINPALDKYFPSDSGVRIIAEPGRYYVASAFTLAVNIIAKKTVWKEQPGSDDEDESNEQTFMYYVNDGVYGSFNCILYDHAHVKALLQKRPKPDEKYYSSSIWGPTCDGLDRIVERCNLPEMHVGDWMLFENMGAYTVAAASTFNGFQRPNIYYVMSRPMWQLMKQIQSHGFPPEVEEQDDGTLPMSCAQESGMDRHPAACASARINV
In short: (§1)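 Retinoids applied topically to mouse skin at 0.1, 1.0, 5.0, 10 and 50 nmol, 1 h before 10 nmol TPA. Epidermal ODC activity measured 4.5 h after TPA as nmol CO2/30 min per mg protein. ID50 (dose giving 50% inhibition of TPA-induced ODC) read from dose-response curves; three experiments, results normalized.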

[3] = test system: HL-60; assay: Compound was evaluated for the retinoid-induced differentiation of the human myeloid leukemia cell line HL-60 using trans-retinoic acid as the standard.; format: functional; conditions: read-out: ED50 (the source's name)
[4] = target: T1, Ornithine decarboxylase (Mus musculus); assay: Compound was evaluated for the percentage inhibition of test retinoid as compared to the control by ODCassay; format: functional; conditions: concentration not given here
In short: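 Single topical retinoid dose of 34 nmol given 1 h before 10 nmol TPA on mouse skin. Epidermal ODC assayed 4.5 h after TPA as nmol CO2/30 min per mg protein. Three groups of two mice each. % inhibition = [(ODC with TPA) − (ODC with TPA + retinoid)]/(ODC with TPA) × 100.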

[5] = target: T1, Ornithine decarboxylase (Mus musculus); assay: Compound was evaluated for the ability to inhibit the phorbol ester induced increase of mouse epidermal ornithine decarboxylase; format: functional
In short: as §1

ID50 [2] | EC50 [3] | SMILES | further results
 |  | COC(=O)c1ccc(/C=C(\C)c2ccc3c(c2)C(C)(C)CC(C)(C)S3)cc1 | ID50 [1]: 0.0003 µM
0.035 µM | > 1 µM | C/C(=C\C=C\[C@H]1C[C@@H]1C(=O)O)c1ccc2c(c1)C(C)(C)CCS2 | 
0.00012 µM | 0.05 µM | CC1=C(/C=C/C(C)=C/C=C/C(C)=C/C(=O)O)C(C)(C)CCC1 [TRETINOIN] | 
> 0.05 µM |  | CC1(C)CC(C)(C)c2cc(/C(=C/c3ccc(C(=O)O)cc3)C(F)(F)F)ccc2S1 | 
> 0.05 µM |  | COC(=O)c1ccc(/C=C(/c2ccc3c(c2)C(C)(C)CCO3)C(F)(F)F)cc1 | 
 |  | CCCCCCCCCCCCCC(=O)OCC1(C)[C@H]2[C@@H]3C=C(CO)C[C@]4(O)C(=O)C(C)=C[C@H]4[C@@]3(O)[C@H](C)[C@@H](O)[C@]21OC(C)=O.COC(=O)c1ccc(/C=C(\C)c2ccc3c(c2)C(C)(C)CS3)cc1 (some centres undefined) | inhibition [4]: 94%; ID50 [5]: 0.0012 µM
 |  | C/C(=C\c1ccc(C(=O)O)cc1)c1ccc2c(c1)C(C)(C)CS2.CCCCCCCCCCCCCC(=O)OCC1(C)[C@H]2[C@@H]3C=C(CO)C[C@]4(O)C(=O)C(C)=C[C@H]4[C@@]3(O)[C@H](C)[C@@H](O)[C@]21OC(C)=O (some centres undefined) | inhibition [4]: 91%; ID50 [5]: 0.022 µM
0.0037 µM | > 1 µM | CC(/C=C/C=C(\C)c1ccc2c(c1)C(C)(C)CC(C)(C)S2)=C\C(=O)O | 
 | 0.1 µM | CC1=C(/C=C/C(C)=C/C=C/C(C)=C\C(=O)O)C(C)(C)CCC1 [ISOTRETINOIN] | 
> 0.05 µM | > 1 µM | CC1(C)CCOc2ccc(/C(=C/c3ccc(C(=O)O)cc3)C(F)(F)F)cc21 | 
0.035 µM | > 1 µM | CC1(C)CCSc2ccc(/C(=C/c3ccc(C(=O)O)cc3)C(F)(F)F)cc21 | 
0.00031 µM | > 1 µM | C/C(=C\c1ccc(C(=O)O)cc1)c1ccc2c(c1)C(C)(C)CC(C)(C)S2 | 
> 0.05 µM |  | COC(=O)c1ccc(/C=C(/c2ccc3c(c2)C(C)(C)CC(C)(C)S3)C(F)(F)F)cc1 | 
0.0033 µM | 0.5 µM | CC(/C=C/C=C(\C)c1ccc2c(c1)C(C)(C)CCS2)=C\C(=O)O | 
> 0.05 µM |  | COC(=O)c1ccc(/C=C(/c2ccc3c(c2)C(C)(C)CCS3)C(F)(F)F)cc1 | 

Reference: ChEMBL document CHEMBL1125746, “Novel heteroarotinoids: synthesis and biological activity” (1991)
